Results: ChEMBL document CHEMBL4138218, “Potent aromatase inhibitors and molecular mechanism of inhibitory action” (Eur J Med Chem, 2018)

Columns and labels:
Aromatase = molecular target: T1, Aromatase (Homo sapiens, UniProt P11511); assay: Inhibition of human aromatase using androstenedione as substrate and NADPH preincubated for 24 hrs followed by substrate addition measured after 24 hrs by ELISA
T1 sequence (P11511 whole entry): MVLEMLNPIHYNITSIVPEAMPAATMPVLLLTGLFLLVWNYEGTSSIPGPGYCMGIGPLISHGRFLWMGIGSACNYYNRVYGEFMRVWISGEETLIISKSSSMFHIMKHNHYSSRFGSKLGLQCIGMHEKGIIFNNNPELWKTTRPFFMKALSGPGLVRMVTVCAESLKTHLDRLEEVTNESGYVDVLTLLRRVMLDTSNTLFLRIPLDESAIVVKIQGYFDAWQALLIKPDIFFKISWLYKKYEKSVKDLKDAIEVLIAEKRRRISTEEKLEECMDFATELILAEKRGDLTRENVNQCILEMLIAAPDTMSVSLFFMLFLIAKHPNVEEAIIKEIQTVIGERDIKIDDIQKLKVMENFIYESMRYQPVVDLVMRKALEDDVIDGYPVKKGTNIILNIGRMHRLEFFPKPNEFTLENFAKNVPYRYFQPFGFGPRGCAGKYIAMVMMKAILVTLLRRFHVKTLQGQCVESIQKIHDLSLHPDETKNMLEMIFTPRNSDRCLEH
Method in brief: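 Enzyme was a microsomal pellet from human placenta: tissue homogenized in TES buffer (20 mM TES, 1 mM EDTA, 0.15 M KCl, 0.1 mM PMSF, pH 7.4), spun at 10,000 g for 25 min then 100,000 g for 75 min at 4 °C, resuspended with 0.25 M sucrose, stored at −80 °C. Androstenedione substrate with NADPH; estrone quantified by ELISA against a standard curve. Triplicates, mean IC50.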

MCF7 = assay: Cytotoxicity against human MCF7 cells after 48 hrs by MTT assay; assay type: cell-based; details: MCF7, 48 h
Method in brief: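 MCF-7 cells in DMEM with 10% FBS and 1% penicillin-streptomycin at 37 °C, 5% CO2. Seeded at 4,000 cells/well and left overnight, then exposed to a range of concentrations for 48 h. Medium replaced with fresh medium containing MTT (5 mg/ml) for 4 h, formazan dissolved in DMSO, absorbance read at 490 nm. IC50 computed from the curves.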

Row | Structure (SMILES) | IC50 (Aromatase) [µM] | IC50 (MCF7) [µM]
1 | COc1ccc2c(Cn3ccnc3)c(-c3ccc(F)cc3)[nH]c2c1 | 0.109 | > 1000
2 | Clc1ccc(-c2[nH]c3cc4c(cc3c2Cn2ccnc2)OCO4)cc1 | 2.64 | > 1000
3 | Fc1ccc(-c2[nH]c3cc4c(cc3c2Cn2ccnc2)OCO4)cc1 | 0.211 | > 1000
4 | COc1ccc2c(Cn3ccnc3)c(-c3ccc(Cl)cc3)[nH]c2c1 | 1.06 | > 1000
5 | COc1ccc2c(Cn3cncn3)c(-c3ccc(F)cc3)[nH]c2c1 | 0.238 | 12.2
6 | Fc1ccc(-c2[nH]c3cc(Cl)ccc3c2Cn2ccnc2)cc1 | 0.0323 | 41.5
7 | N#Cc1ccc(C(c2ccc(C#N)cc2)n2cncn2)cc1 [LETROZOLE] |  | 4.73
8 | COc1ccc2c(Cn3cncn3)c(-c3ccc(Cl)cc3)[nH]c2c1 | 7.77 | 612
9 | Clc1ccc(-c2[nH]c3cc(Cl)ccc3c2Cn2ccnc2)cc1 | 0.261 | > 1000
10 | COc1ccc(-c2[nH]c3cc(Cl)ccc3c2Cn2cncn2)cc1 | 0.196 | 14.4
11 | Fc1ccc(-c2[nH]c3cc(F)ccc3c2Cn2ccnc2)cc1 | 0.0512 | 83.2
12 | COc1ccc(-c2[nH]c3cc(Cl)ccc3c2Cn2ccnc2)cc1 | 0.277 | > 1000
13 | COc1ccc(-c2[nH]c3cc(F)ccc3c2Cn2ccnc2)cc1 | 0.0361 | > 1000
14 | Fc1ccc2c(Cn3cncn3)c(-c3ccc(Cl)cc3)[nH]c2c1 | 0.217 | > 1000
15 | COc1ccc(-c2[nH]c3cc(F)ccc3c2Cn2cncn2)cc1 | 0.0141 | 325
16 | Fc1ccc(-c2[nH]c3cc(F)ccc3c2Cn2cncn2)cc1 | 0.0544 | > 1000
17 | Fc1ccc(-c2[nH]c3cc4c(cc3c2Cn2cncn2)OCO4)cc1 | 0.0583 | 334
18 | Fc1ccc2c(Cn3ccnc3)c(-c3ccc(Cl)cc3)[nH]c2c1 | 0.0829 | 45
19 | Fc1ccc(-c2[nH]c3cc(Cl)ccc3c2Cn2cncn2)cc1 | 0.0969 | 625
20 | Clc1ccc(-c2[nH]c3cc(Cl)ccc3c2Cn2cncn2)cc1 | 0.208 | 382
21 | Clc1ccc(-c2[nH]c3cc4c(cc3c2Cn2cncn2)OCO4)cc1 | 0.677 | 354
